Laboratory results as given in ChEMBL document CHEMBL3585281, “Antibacterial Labdane Diterpenoids from Vitex vestita” (2015).
In brackets after ≈: the same amount, converted by molar mass.

Key:
Format in all cases: functional
[1] = system: Enterococcus faecium; experiment: Antibacterial activity against Enterococcus faecium N507 after 18 hrs by agar dilution method; conditions: N507, 18 h
How it was run: (§1)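 Agar-dilution MIC against Gram-positive strains. Compounds in DMSO, geometric dilutions giving final 100−0.75 mg/L in Mueller Hinton agar. Strains grown 18 h at 37 °C in trypticase soy broth, diluted in sterile water, spotted by Steers inoculator (about 1000 UFC/spot). Plates incubated 18 h at 37 °C; DMSO blank; ofloxacin positive control. MIC = lowest concentration with no visible growth.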

[2] = system: Bacillus cereus; experiment: Antibacterial activity against Bacillus cereus N190 after 18 hrs by agar dilution method; conditions: N190, 18 h; how it was run: as §1
[3] = system: Bacillus spizizenii; experiment: Antibacterial activity against Bacillus subtilis ATCC 6633 after 18 hrs by agar dilution method; conditions: ATCC 6633, 18 h; how it was run: as §1
[4] = system: Mammaliicoccus sciuri; experiment: Antibacterial activity against Staphylococcus sciuri N993 after 18 hrs by agar dilution method; conditions: N993, 18 h; how it was run: as §1
[5] = system: Staphylococcus aureus; experiment: Antibacterial activity against Staphylococcus aureus ATCC 9144 oxford after 18 hrs by agar dilution method; how it was run: as §1
[6] = system: Streptococcus agalactiae; experiment: Antibacterial activity against Streptococcus agalactiae CIP 103227 after 18 hrs by agar dilution method; conditions: ATCC 13813, 18 h; how it was run: as §1
[7] = system: Enterococcus durans; experiment: Antibacterial activity against Enterococcus durans CIP 104999 after 18 hrs by agar dilution method; conditions: CIP 104999, 18 h; how it was run: as §1
[8] = system: Staphylococcus lugdunensis; experiment: Antibacterial activity against Staphylococcus lugdunensis ATCC 43809 after 18 hrs by agar dilution method; conditions: ATCC 43809, 18 h; how it was run: as §1
[9] = system: Enterococcus faecium; experiment: Antibacterial activity against Enterococcus faecium N490 after 18 hrs by agar dilution method; conditions: N490, 18 h; how it was run: as §1
[10] = system: HCT-116; experiment: Cytotoxicity against human HCT116 cells assessed as growth inhibition at 10^-6 M after 72 hrs by MTS assay relative to control; conditions: HCT-116, 72 h, read-out: GI
How it was run: (§2)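 Cells from ATCC; HCT-116 grown in RPMI 1640 and MRC5 in DMEM, each with 10% FCS and 1% glutamine, 37 °C, 5% CO2. Seeded at 2.5 × 10^3 cells/well, cultured 24 h, then exposed to compounds at 1 and 10 μM final for 72 h. MTS read-out, absorbance 490 nm; percent index from treated/control OD490 × 100, three experiments.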

[11] = system: Staphylococcus haemolyticus; experiment: Antibacterial activity against Staphylococcus haemolyticus CIP 8156 after 18 hrs by agar dilution method; conditions: CIP 8156, 18 h; how it was run: as §1
[12] = system: Enterococcus faecalis; experiment: Antibacterial activity against Enterococcus faecalis CIP 103214 after 18 hrs by agar dilution method; conditions: CIP 103214, 18 h; how it was run: as §1
[13] = system: Enterococcus faecalis; experiment: Antibacterial activity against Enterococcus faecalis N520 after 18 hrs by agar dilution method; conditions: N520, 18 h; how it was run: as §1
[14] = system: Staphylococcus aureus; experiment: Antibacterial activity against Staphylococcus aureus CIP 53154 after 18 hrs by agar dilution method; conditions: CIP 53154, 18 h; how it was run: as §1
[15] = system: Enterococcus faecalis; experiment: Antibacterial activity against Enterococcus faecalis CIP 104676 after 18 hrs by agar dilution method; conditions: CIP 104676, 18 h; how it was run: as §1
[16] = system: Listeria monocytogenes; experiment: Antibacterial activity against Listeria monocytogenes N836 after 18 hrs by agar dilution method; conditions: N836, 18 h; how it was run: as §1
[17] = system: HCT-116; experiment: Cytotoxicity against human HCT116 cells assessed as growth inhibition at 10^-5 M after 72 hrs by MTS assay relative to control; conditions: HCT-116, 72 h, read-out: GI; how it was run: as §2
[18] = system: Enterococcus faecium; experiment: Antibacterial activity against Enterococcus faecium CIP 103014 after 18 hrs by agar dilution method; conditions: CIP 103014, 18 h; how it was run: as §1
[19] = system: Bacillus cereus; experiment: Antibacterial activity against Bacillus cereus CIP 6624 after 18 hrs by agar dilution method; conditions: CIP 6624, 18 h; how it was run: as §1
[20] = system: Listeria monocytogenes; experiment: Antibacterial activity against Listeria monocytogenes N851 after 18 hrs by agar dilution method; conditions: N851, 18 h; how it was run: as §1
[21] = system: Enterococcus avium; experiment: Antibacterial activity against Enterococcus avium CIP 104053 after 18 hrs by agar dilution method; conditions: CIP 104053, 18 h; how it was run: as §1
[22] = system: Staphylococcus epidermidis; experiment: Antibacterial activity against Staphylococcus epidermidis CIP 53124 after 18 hrs by agar dilution method; conditions: CIP 53124, 18 h; how it was run: as §1
[23] = system: Enterococcus gallinarum; experiment: Antibacterial activity against Enterococcus gallinarum CIP 105985 after 18 hrs by agar dilution method; conditions: CIP 105985, 18 h; how it was run: as §1
[24] = system: Enterococcus faecalis; experiment: Antibacterial activity against Enterococcus faecalis N518 after 18 hrs by agar dilution method; conditions: N518, 18 h; how it was run: as §1
[25] = system: Enterococcus faecium; experiment: Antibacterial activity against Enterococcus faecium N733 after 18 hrs by agar dilution method; conditions: N733, 18 h; how it was run: as §1
[26] = system: Staphylococcus aureus; experiment: Antibacterial activity against Staphylococcus aureus CIP 7625 after 18 hrs by agar dilution method; conditions: CIP 7625, 18 h; how it was run: as §1
[27] = system: Enterococcus hirae; experiment: Antibacterial activity against Enterococcus hirae CIP 5855 after 18 hrs by agar dilution method; conditions: CIP 5855, 18 h; how it was run: as §1
[28] = system: Enterococcus gallinarum; experiment: Antibacterial activity against Enterococcus gallinarum N492 after 18 hrs by agar dilution method; conditions: N492, 18 h; how it was run: as §1
[29] = system: MRC5; experiment: Cytotoxicity against human MRC5 cells assessed as growth inhibition at 10^-5 M after 72 hrs by MTS assay relative to control; conditions: MRC5, 72 h, read-out: GI; how it was run: as §2
[30] = system: Enterococcus faecium; experiment: Antibacterial activity against Enterococcus faecium CIP 107387 after 18 hrs by agar dilution method; conditions: CIP 107387, 18 h; how it was run: as §1
[31] = system: Enterococcus casseliflavus; experiment: Antibacterial activity against Enterococcus casseliflavus CIP 103018 after 18 hrs by agar dilution method; conditions: CIP 103018, 18 h; how it was run: as §1
[32] = system: Enterococcus faecalis; experiment: Antibacterial activity against Enterococcus faecalis N491 after 18 hrs by agar dilution method; conditions: N491, 18 h; how it was run: as §1
[33] = system: Listeria monocytogenes; experiment: Antibacterial activity against Listeria monocytogenes CIP 103575 after 18 hrs by agar dilution method; conditions: CIP 103575, 18 h; how it was run: as §1
[34] = system: Listeria innocua; experiment: Antibacterial activity against Listeria innocua E044 after 18 hrs by agar dilution method; conditions: E044, 18 h; how it was run: as §1
[35] = system: Enterococcus faecium; experiment: Antibacterial activity against Enterococcus faecium N823 after 18 hrs by agar dilution method; conditions: N823, 18 h; how it was run: as §1
[36] = system: Staphylococcus aureus; experiment: Antibacterial activity against Staphylococcus aureus CIP 53156 after 18 hrs by agar dilution method; conditions: CIP 53156, 18 h; how it was run: as §1
[37] = system: Staphylococcus aureus; experiment: Antibacterial activity against Staphylococcus aureus CIP 5710 after 18 hrs by agar dilution method; conditions: CIP 5710, 18 h; how it was run: as §1
[38] = system: Bacillus cereus; experiment: Antibacterial activity against Bacillus cereus N349 after 18 hrs by agar dilution method; conditions: N349, 18 h; how it was run: as §1
[39] = system: Listeria monocytogenes; experiment: Antibacterial activity against Listeria monocytogenes N783 after 18 hrs by agar dilution method; conditions: N783, 18 h; how it was run: as §1
[40] = system: Staphylococcus aureus; experiment: Antibacterial activity against Staphylococcus aureus ATCC 25923 after 18 hrs by agar dilution method; conditions: ATCC 25923, 18 h; how it was run: as §1
[41] = system: Staphylococcus saprophyticus; experiment: Antibacterial activity against Staphylococcus saprophyticus E260 after 18 hrs by agar dilution method; conditions: E260, 18 h; how it was run: as §1
[42] = system: Staphylococcus saprophyticus; experiment: Antibacterial activity against Staphylococcus saprophyticus CIP 76125 after 18 hrs by agar dilution method; conditions: CIP 76125, 18 h; how it was run: as §1
[43] = system: Corynebacterium striatum; experiment: Antibacterial activity against Corynebacterium striatum N840 after 18 hrs by agar dilution method; conditions: N840, 18 h; how it was run: as §1
[44] = system: Staphylococcus intermedius; experiment: Antibacterial activity against Staphylococcus intermedius N987 after 18 hrs by agar dilution method; conditions: N987, 18 h; how it was run: as §1
[45] = system: Enterococcus gallinarum; experiment: Antibacterial activity against Enterococcus gallinarum N489 after 18 hrs by agar dilution method; conditions: N489, 18 h; how it was run: as §1
[46] = system: Staphylococcus aureus; experiment: Antibacterial activity against Staphylococcus aureus CRBIP 2121 after 18 hrs by agar dilution method; conditions: CRBIP 2121, 18 h; how it was run: as §1
[47] = system: Staphylococcus aureus; experiment: Antibacterial activity against Staphylococcus aureus CIP 483 after 18 hrs by agar dilution method; conditions: CIP 483, 18 h; how it was run: as §1
[48] = system: Bacillus cereus; experiment: Antibacterial activity against Bacillus cereus N258 after 18 hrs by agar dilution method; conditions: N258, 18 h; how it was run: as §1
[49] = system: Enterococcus casseliflavus; experiment: Antibacterial activity against Enterococcus casseliflavus N487 after 18 hrs by agar dilution method; conditions: N487, 18 h; how it was run: as §1
[50] = system: MRC5; experiment: Cytotoxicity against human MRC5 cells assessed as growth inhibition at 10^-6 M after 72 hrs by MTS assay relative to control; conditions: MRC5, 72 h, read-out: GI; how it was run: as §2

- MIC [1]: > 158 µM
- MIC [2]: 25 µM (≈ 7.96 µg/mL)
- MIC [3]: 100 µM (≈ 31.8 µg/mL)
- MIC [4]: 158 µM (≈ 50.3 µg/mL)
- MIC [5]: 158 µM (≈ 50.3 µg/mL)
- MIC [6]: 100 µM (≈ 31.8 µg/mL)
- MIC [7]: > 158 µM
- MIC [8]: 158 µM (≈ 50.3 µg/mL)
- MIC [9]: 158 µM (≈ 50.3 µg/mL)
- MIC [12]: > 158 µM
- MIC [13]: > 158 µM
- MIC [14]: 158 µM (≈ 50.3 µg/mL)
- MIC [15]: > 158 µM
- MIC [16]: > 158 µM
- MIC [18]: > 158 µM
- MIC [19]: 50 µM (≈ 15.9 µg/mL)
- MIC [20]: 158 µM (≈ 50.3 µg/mL)
- MIC [21]: > 158 µM
- MIC [22]: 158 µM (≈ 50.3 µg/mL)
- MIC [23]: > 158 µM
- MIC [24]: > 158 µM
- MIC [25]: > 158 µM
- MIC [26]: 158 µM (≈ 50.3 µg/mL)
- MIC [27]: > 158 µM
- MIC [28]: > 158 µM
- MIC [30]: > 158 µM
- MIC [31]: > 158 µM
- MIC [32]: > 158 µM
- MIC [33]: 158 µM (≈ 50.3 µg/mL)
- MIC [34]: 158 µM (≈ 50.3 µg/mL)
- MIC [35]: > 158 µM
- MIC [36]: 158 µM (≈ 50.3 µg/mL)
- MIC [37]: 100 µM (≈ 31.8 µg/mL)
- MIC [38]: 50 µM (≈ 15.9 µg/mL)
- MIC [39]: 158 µM (≈ 50.3 µg/mL)
- MIC [40]: 158 µM (≈ 50.3 µg/mL)
- MIC [41]: 158 µM (≈ 50.3 µg/mL)
- MIC [42]: 158 µM (≈ 50.3 µg/mL)
- MIC [43]: 158 µM (≈ 50.3 µg/mL)
- MIC [44]: 100 µM (≈ 31.8 µg/mL)
- MIC [45]: 158 µM (≈ 50.3 µg/mL)
- MIC [46]: 100 µM (≈ 31.8 µg/mL)
- MIC [47]: 158 µM (≈ 50.3 µg/mL)
- MIC [48]: 50 µM (≈ 15.9 µg/mL)
- MIC [49]: > 158 µM
Compound: C=C(CC(=O)O)C(=O)C[C@H]1C(=C)CC[C@H]2C(C)(C)CCC[C@]12C
- inhibition of growth at 1 µM [10]: 0%
- MIC [11]: 158 µM (≈ 50.3 µg/mL)
- inhibition of growth at 10 µM [17]: 46%
- inhibition of growth at 10 µM [29]: 25%
- inhibition of growth at 1 µM [50]: 22%
